An excerpt weighted towards active compounds, which were near 6.1% of everything screened.
BB579 growth dn: chemicals that inhibit yeast BB579 growth in restrictive medium (lifespan-shortening candidates); S. cerevisiae BB579 growth, OD615, 48 h; inhibition, % at 10 µM; actives 0.51% (n = 140,000); AID 804;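 active = inhibition above a set limit, 3 SD over the mean compound inhibition, cut at about 44% in these data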
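Material: Saccharomyces cerevisiae DeaD strain BB579, replicative lifespan model yeast; buffer or medium: CSMM-D restrictive synthetic medium containing dextrose (glucose); compound: 10 µM single dose, DMSO 0.25%; timing: 48 h compound exposure at 30 °C after 4 h preincubation; signal: turbidity as optical density at 615 nm; benchmarks: positive control amphotericin B 10 µg/mL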
RAM inhibit: blocks the yeast RAM network | S. cerevisiae dse1pr::URA3 reporter, 5-FOA growth OD615, 2 d; analog-sensitive cbk1-as2 kinase mutant strain | inhibition, % at 50 µM | actives 1.8% (n = 190,000) | AID 868;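 active = inhibition above a set limit, 3 SD over mean compound inhibition, cut at about 8.4% in these data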;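 also: 0% = DMSO-only wells with no growth and 100% = 10 µM 1-NA-PP1 full growth; inhibition rescues growth on 5-FOA so higher OD means more RAM inhibition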
hDAT+cocaine: human DAT dopamine uptake with cocaine, either direction; LLC-PK1 hDAT cells, [14C]-dopamine uptake with cocaine IC80; actives deviate in either direction; actives 1.3% (n = 110,000); AID 449768; B-score at 10 µM;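 active = Z score or B-score, a plate-position-corrected score, falls beyond the plate's 99.7% confidence bounds, in either direction; inactive = both scores lie inside the 99.7% bounds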;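 also: scored against the spread of the other compound wells on the same plate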
Target sequence (Q01959 whole entry, looked up): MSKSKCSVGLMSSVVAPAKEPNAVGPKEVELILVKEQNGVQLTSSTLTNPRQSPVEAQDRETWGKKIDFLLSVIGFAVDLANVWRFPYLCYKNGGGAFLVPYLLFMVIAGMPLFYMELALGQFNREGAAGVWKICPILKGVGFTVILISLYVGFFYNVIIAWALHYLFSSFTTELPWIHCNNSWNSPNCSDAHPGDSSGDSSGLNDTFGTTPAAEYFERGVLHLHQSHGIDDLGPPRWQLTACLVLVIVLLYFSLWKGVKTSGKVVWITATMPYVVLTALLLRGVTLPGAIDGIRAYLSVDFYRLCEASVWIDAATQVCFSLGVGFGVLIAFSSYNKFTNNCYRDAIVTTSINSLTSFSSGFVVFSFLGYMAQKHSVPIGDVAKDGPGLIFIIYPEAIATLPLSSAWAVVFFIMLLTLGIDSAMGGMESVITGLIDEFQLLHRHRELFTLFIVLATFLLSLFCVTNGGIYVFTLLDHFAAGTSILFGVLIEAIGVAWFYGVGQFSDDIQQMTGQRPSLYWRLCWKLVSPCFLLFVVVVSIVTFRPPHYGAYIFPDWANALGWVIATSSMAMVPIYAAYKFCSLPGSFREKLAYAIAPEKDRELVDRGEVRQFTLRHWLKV
Measles CPE: protection of cells from measles virus; AID 841; protection (pct of control), % at 4 µM; Measles virus-infected cells, CPE protection, absorbance; actives 1.5% (n = 140,000); in the data active = protection mostly above about 24%, no sharp cut-off; inactive = mostly below about 26%
Yeast lifespan up: extends the lifespan of yeast | AID 775 | actives 0.68% (n = 130,000) | S. cerevisiae growth with nicotinamide, OD615; deaD strain in restrictive glucose medium | inhibition of the nicotinamide effect, % at 10 µM;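 active = inhibition above a set limit, placed 3 SD over the median of all compounds, cut at about 26% in these data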;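 also: 0% = nicotinamide-treated wells and 100% = cells grown without nicotinamide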
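System: Modified budding yeast, DeaD strain | Buffer or medium: Restrictive glucose medium | Also added: 1.5 mM nicotinamide | Doses: 10 µM single point, 0.25% DMSO | Schedule: 48 h compound exposure at 30 °C, humidified | Detection: Absorbance at 615 nm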
WT yeast gro inh: growth inhibition of WT yeast, mitochondrial fusion screen; mitochondrial fusion phenotypic screen, WT strain; inhibition, % at 10 µM; actives 2.1% (n = 190,000); in the data active = inhibition above about 58%; tested in S. cerevisiae
Numbers without * were called inactive; . = no result shown.

SMILES	BB579 growth dn	RAM inhibit	hDAT+cocaine	Measles CPE	Yeast lifespan up	WT yeast gro inh
O=C1N=c2ccccc2=C1c1c(O)n(-c2cccc(F)c2)[nH]c1=O	-6	4	.	3	33*	0
Cn1c(/N=C/c2cccs2)nc2ccccc21	-59	3	0.12	16	-1	5
CCCC(C)NC(=S)Nc1cc(C)cc(C)c1 (stereo unspecified)	.	0	.	.	.	73*
Cc1ccc(C(=O)N2CCN(C3c4cccc5cccc(c45)C3NS(=O)(=O)c3ccccc3)CC2)cc1 (stereo unspecified)	-24	3	1.2	55*	-5	-2
COc1cc(/C=N/NC(=S)Nc2cccc(S(=O)(=O)N(C)C)c2)ccc1O	-46	3	.	6	-1	2
CCOC(=O)c1ccc(CNC(=O)c2cc(C(C)(C)C)oc2C)o1	-14	0	2	18	-2	6
CC1=NN(C(N)=S)C(=O)C1N=Nc1cccc2ccccc12 (stereo unspecified)	.	4	.	.	.	61
CCOC(=O)c1c(/N=C/C2=C(O)CCCC2=O)sc(C)c1C	-33	0	.	23	-5	1
COCCOC(=O)C1=C(C)NC2=C(C(=O)CCC2)C1c1ccc(N(C)C)cc1 (stereo unspecified)	.	.	3.1*	.	.	11
CCOc1cc(/C=C2/SC(=S)N(C)C2=O)ccc1Oc1ccc([N+](=O)[O-])cc1[N+](=O)[O-]	.	4	.	.	.	-6
C(=N\Nc1nc(Nc2ccccc2)nc(Nc2ccccc2)n1)/c1cccnc1	.	-1	.	.	.	83*
Cc1[nH]c2ccccc2c1C(=O)COC(=O)c1ccc([N+](=O)[O-])s1	.	0	.	.	.	98*
CC1=C(C(=O)OCc2ccccc2)C(c2ccccc2OS(=O)(=O)c2ccc(C)cc2)NC(=O)N1CCCC(=O)O (stereo unspecified)	.	.	2.5*	.	.	.
COc1ccccc1NC(=S)NCCSc1ccc(C)cc1	-27	3	.	18	-6	71*
O=C(NC(=S)NNC(=O)c1ccccc1O)c1ccco1	-58	1	.	23	82*	12
Cc1ccc(NC(=S)N=Nc2c(O)n(C)c3ccc(S(=O)(=O)N4CCOCC4)cc23)cc1C	-37	9.4*	.	12	2	51
O=C(O)Cc1ccc2c(c1)N(S(=O)(=O)c1cccc(C(F)(F)F)c1)CC(C(=O)O)O2 (stereo unspecified)	-5	1	-0.18	43*	7	19
CCCC(=O)C1=C(O)C(C(=O)OC)C(C)(C)CC1=N (stereo unspecified)	-26	0	-3.2*	10	-6	13
Cn1c(=O)c2c(nc(SCc3nn[nH]n3)n2Cc2ccccc2F)n(C)c1=O	-21	10*	0.069	5	-6	-16
CC(C)C(NC(=O)C12CC3CC(CC(C3)C1)C2)C(=O)N/N=C/C1=C(N2CCOCC2)C(=C\c2cccc([N+](=O)[O-])c2)/CC1 (stereo unspecified)	-29	9.6*	.	3	1	8
COc1ccc([C@H]2[C@H](C(=O)C(C)(C)C)N3N=Cc4ccccc4C3C23C(=O)OC(C)(C)OC3=O)cc1 (stereo partly specified)	7	2	.	25	36*	11
Cc1ccc(/C=N/Nc2nncc(-c3ccccc3)n2)o1	.	0	.	.	.	6
CCOc1cc(CNCc2cccnc2)ccc1OCC(=O)NC(C)(C)C	.	1	.	.	.	-15
CCOC(=O)c1c(-c2ccc(C)o2)csc1NC(=O)COC(=O)c1ccc(NC(N)=O)cc1	-26	4	-0.075	3	-4	4
COc1ccc(C(=O)Nn2cnc3scc(-c4cccs4)c3c2=O)c(O)c1	-49	3	0.12	17	-11	19
SMILES	BB579 growth dn	RAM inhibit	hDAT+cocaine	Measles CPE	Yeast lifespan up	WT yeast gro inh
Cn1c(OCc2ccc3c(c2)OCO3)nc2c1c(=O)n(Cc1cccc(Cl)c1)c(=O)n2C	.	.	0.38	.	.	.
COc1ccc(NC(=S)N2CCN(C(c3ccccc3)c3ccccc3)CC2)c(OC)c1	.	1	.	.	.	69*
CC1CCC2C(=O)N(c3ccc(C(=O)Oc4cccc5cccnc45)cc3)C(=O)C2C1 (stereo unspecified)	13	1	.	33	1	-16
CCOC(=O)c1cnc(-c2ccccc2O)nc1Cl	.	1	.	.	.	7
COc1ccc(N=C2NN=C(c3ccc4c(c3)OCCO4)CS2)cc1	-27	2	3.1*	14	-4	-7
C=CCOC(=O)/C(=C\c1ccc(OC)cc1)NC(=O)c1ccco1	-41	4	.	20	0	1
N#Cc1ccc(C(c2nnnn2Cc2ccccc2)N2CCCC2)cc1 (stereo unspecified)	-75	1	-9.3*	3	0	10
C/C(=N\NC(=O)CSc1nc2ccccc2s1)c1ccco1	-56	4	.	6	-2	-8
